≈ marks a conversion by molar mass, not a printed value. Calls of active or inactive are those of the source. The rule behind the calls is not given here.
What was measured:
Candida albicans [1] = test: Antifungal activity against Candida albicans ATCC 44859 after 24 hrs by microdilution broth assay; assay type: functional; details: ATCC 44859, 24 h
Summary of the method: (§1)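 Broth microdilution per CLSI M27-A3 and M38-A2 in RPMI 1640 with glutamine, buffered to pH 7.0 with MOPS. Compounds are diluted in DMSO. Final inoculum is 5 × 10³ CFU/mL for yeasts and 0.5–5 × 10⁴ CFU/mL for moulds. Plates are incubated in the dark at 35 °C in humid air and read visually and/or at 540 nm after 24 and 48 h. MIC is ≥80% growth reduction (IC₈₀) for yeasts and ≥50% (IC₅₀) for filamentous fungi.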

Candida albicans [2] = test: Antifungal activity against Candida albicans ATCC 44859 after 48 hrs by microdilution broth assay; assay type: functional; details: ATCC 44859, 48 h; summary of the method: as §1
Candida tropicalis [3] = test: Antifungal activity against Candida tropicalis 156 after 24 hrs by microdilution broth assay; assay type: functional; details: Candida tropicalis, 156, 24 h; summary of the method: as §1
Candida tropicalis [4] = test: Antifungal activity against Candida tropicalis 156 after 48 hrs by microdilution broth assay; assay type: functional; details: Candida tropicalis, 156, 48 h; summary of the method: as §1
Nakaseomyces glabratus [5] = test: Antifungal activity against Candida glabrata 20/I after 24 hrs by microdilution broth assay; assay type: functional; summary of the method: as §1
Nakaseomyces glabratus [6] = test: Antifungal activity against Candida glabrata 20/I after 48 hrs by microdilution broth assay; assay type: functional; summary of the method: as §1
Trichosporon asahii [7] = test: Antifungal activity against Trichosporon asahii 1188 after 24 hrs by microdilution broth assay; assay type: functional; details: Trichosporon asahii, 1188, 24 h; summary of the method: as §1
Trichosporon asahii [8] = test: Antifungal activity against Trichosporon asahii 1188 after 48 hrs by microdilution broth assay; assay type: functional; details: Trichosporon asahii, 1188, 48 h; summary of the method: as §1
Aspergillus fumigatus [9] = test: Antifungal activity against Aspergillus fumigatus 231 after 24 hrs by microdilution broth assay; assay type: functional; details: Aspergillus fumigatus, 231, 24 h; summary of the method: as §1
Aspergillus fumigatus [10] = test: Antifungal activity against Aspergillus fumigatus 231 after 48 hrs by microdilution broth assay; assay type: functional; details: Aspergillus fumigatus, 231, 48 h; summary of the method: as §1
[11] = tested on: Trichophyton mentagrophytes; test: Antifungal activity against Trichophyton mentagrophytes 445 after 72 hrs by microdilution broth assay; assay type: functional; details: Trichophyton mentagrophytes, 445, 72 h
Summary of the method: (§2)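 Broth microdilution per CLSI M38-A2 in RPMI 1640 with glutamine, buffered to pH 7.0 with MOPS, with DMSO as diluent. Final inoculum is 0.5–5 × 10⁴ CFU/mL. Plates are incubated in the dark at 35 °C in humid air and read visually and/or at 540 nm after 72 and 120 h. MIC is at least 50% growth reduction versus control.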

[12] = tested on: Trichophyton mentagrophytes; test: Antifungal activity against Trichophyton mentagrophytes 445 after 120 hrs by microdilution broth assay; assay type: functional; details: Trichophyton mentagrophytes, 445, 120 h; summary of the method: as §2
[13] = tested on: Mycobacterium tuberculosis; test: Antimycobacterial activity against Mycobacterium tuberculosis H37Rv 331/88 measured after 14 days by micromethod; assay type: functional; details: H37Rv 331/88, 336 h
[14] = tested on: Mycobacterium tuberculosis; test: Antimycobacterial activity against Mycobacterium tuberculosis H37Rv 331/88 measured after 21 days by micromethod; assay type: functional; details: H37Rv 331/88, 504 h
Mycobacterium avium [15] = test: Antimycobacterial activity against Mycobacterium avium 330/88 measured after 14 days by micromethod; assay type: functional; details: 330/88, 336 h
Mycobacterium avium [16] = test: Antimycobacterial activity against Mycobacterium avium 330/88 measured after 21 days by micromethod; assay type: functional; details: 330/88, 504 h
Mycobacterium kansasii [17] = test: Antimycobacterial activity against Mycobacterium kansasii isolate 235/80 after 7 days by micromethod; assay type: functional; details: isolate 235/80, 168 h
Mycobacterium kansasii [18] = test: Antimycobacterial activity against Mycobacterium kansasii isolate 235/80 after 14 days by micromethod; assay type: functional; details: isolate 235/80, 336 h
Mycobacterium kansasii [19] = test: Antimycobacterial activity against Mycobacterium kansasii isolate 235/80 after 21 days by micromethod; assay type: functional; details: isolate 235/80, 504 h
Mycobacterium kansasii [20] = test: Antimycobacterial activity against Mycobacterium kansasii isolate 6509/96 after 7 days by micromethod; assay type: functional; details: isolate 6509/96, 168 h
Mycobacterium kansasii [21] = test: Antimycobacterial activity against Mycobacterium kansasii isolate 6509/96 after 14 days by micromethod; assay type: functional; details: isolate 6509/96, 336 h
Mycobacterium kansasii [22] = test: Antimycobacterial activity against Mycobacterium kansasii isolate 6509/96 after 21 days by micromethod; assay type: functional; details: isolate 6509/96, 504 h
[23] = Solubility of the compound in Sula's semisynthetic medium up to 1 mM; assay type: physicochemical
Staphylococcus aureus [24] = test: Antibacterial activity against Staphylococcus aureus CCM 4516/08 incubated for 24 hrs under dark condition by microdilution broth assay; assay type: functional; details: CCM 4516/08, 24 h
Summary of the method: (§3)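 Broth microdilution per M07-A07, modified, in Mueller-Hinton broth adjusted to pH 7.4 (±0.2). Inoculum is prepared in sterile water to McFarland 0.5 (1.5 × 10⁸ CFU/mL). Plates are incubated in the dark at 35 °C in humid air. MIC is read after 24 and 48 h as at least 95% growth reduction versus control (IC₉₅).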

Staphylococcus aureus [25] = test: Antibacterial activity against Staphylococcus aureus CCM 4516/08 incubated for 48 hrs under dark condition by microdilution broth assay; assay type: functional; details: CCM 4516/08, 48 h; summary of the method: as §3
Staphylococcus aureus [26] = test: Antibacterial activity against methicillin-resistant Staphylococcus aureus H 5996/08 incubated for 24 hrs under dark condition by microdilution broth assay; assay type: functional; details: H 5996/08, 24 h
Summary of the method: (§4)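 Microdilution broth method modified per M07-A07, in Mueller-Hinton broth adjusted to pH 7.4 (±0.2). Inoculum made in sterile water to 0.5 McFarland (1.5 × 10⁸ CFU/mL). Plates incubated in the dark at 35 °C in a humid atmosphere, with reads at 24 and 48 h. MIC taken as at least 95% growth reduction (IC₉₅) versus control.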

Staphylococcus aureus [27] = test: Antibacterial activity against methicillin-resistant Staphylococcus aureus H 5996/08 incubated for 48 hrs under dark condition by microdilution broth assay; assay type: functional; details: H 5996/08, 48 h; summary of the method: as §4
[28] = tested on: Staphylococcus epidermidis; test: Antibacterial activity against Staphylococcus epidermidis H 6966/08 incubated for 24 hrs under dark condition by microdilution broth assay; assay type: functional; details: H 6966/08, 24 h; summary of the method: as §3
[29] = tested on: Staphylococcus epidermidis; test: Antibacterial activity against Staphylococcus epidermidis H 6966/08 incubated for 48 hrs under dark condition by microdilution broth assay; assay type: functional; details: H 6966/08, 48 h; summary of the method: as §3
Escherichia coli [30] = test: Antibacterial activity against Escherichia coli CCM 4517 incubated for 24 hrs under dark condition by microdilution broth assay; assay type: functional; details: CCM 4517, 24 h; summary of the method: as §3
Escherichia coli [31] = test: Antibacterial activity against Escherichia coli CCM 4517 incubated for 48 hrs under dark condition by microdilution broth assay; assay type: functional; details: CCM 4517, 48 h; summary of the method: as §3
Klebsiella pneumoniae [32] = test: Antibacterial activity against Klebsiella pneumoniae D 11750/08 up to 500 uM incubated for 24 to 48 hrs under dark condition by microdilution broth assay; assay type: functional; summary of the method: as §3
Klebsiella pneumoniae [33] = test: Antibacterial activity against ESBL positive Klebsiella pneumoniae J 14368/08 up to 500 uM incubated for 24 to 48 hrs under dark condition by microdilution broth assay; assay type: functional; summary of the method: as §3
Pseudomonas aeruginosa = test: Antibacterial activity against Pseudomonas aeruginosa CCM 1961 up to 500 uM incubated for 24 to 48 hrs under dark condition by microdilution broth assay; assay type: functional; summary of the method: as §3
Pichia kudriavzevii = test: Antifungal activity against Candida krusei E28 after 24 to 48 hrs hrs by microdilution broth assay; assay type: functional; summary of the method: as §1
Lichtheimia corymbifera = test: Antifungal activity against Absidia corymbifera 272 after 24 to 48 hrs hrs by microdilution broth assay; assay type: functional; summary of the method: as §1
Enterococcus [34] = test: Antibacterial activity against Enterococcus sp. J 14365/08 incubated for 24 hrs under dark condition by microdilution broth assay; details: J 14365/08, 24 h
Enterococcus [35] = test: Antibacterial activity against Enterococcus sp. J 14365/08 incubated for 48 hrs under dark condition by microdilution broth assay; details: J 14365/08, 48 h

SMILES	MIC [13] [µM]	MIC [14] [µM]	MIC (Mycobacterium avium [15]) [µM]	MIC (Mycobacterium avium [16]) [µM]	MIC (Mycobacterium kansasii [17]) [µM]	MIC (Mycobacterium kansasii [18]) [µM]	MIC (Mycobacterium kansasii [19]) [µM]	MIC (Mycobacterium kansasii [20]) [µM]	MIC (Mycobacterium kansasii [21]) [µM]	MIC (Mycobacterium kansasii [22]) [µM]	solubility [23]	MIC95 (Staphylococcus aureus [24]) [µM]	MIC95 (Staphylococcus aureus [25]) [µM]	MIC95 (Staphylococcus aureus [26]) [µM]	MIC95 (Staphylococcus aureus [27]) [µM]	MIC95 [28] [µM]	MIC95 [29] [µM]	MIC95 (Escherichia coli [30]) [µM]	MIC95 (Escherichia coli [31]) [µM]	Activity (Klebsiella pneumoniae [32])	further results
OC(Cn1cncn1)(Cn1cncn1)c1ccc(F)cc1F [FLUCONAZOLE]																					MIC80 (Candida albicans [1]): 0.24 µM (≈ 0.0735 µg/mL); MIC80 (Candida albicans [2]): 0.24 µM (≈ 0.0735 µg/mL); MIC80 (Candida tropicalis [3]): > 500 µM; MIC80 (Candida tropicalis [4]): > 500 µM; MIC80 (Nakaseomyces glabratus [5]): 62.5 µM (≈ 19.1 µg/mL); MIC80 (Nakaseomyces glabratus [6]): 500 µM (≈ 153 µg/mL); MIC80 (Trichosporon asahii [7]): 250 µM (≈ 76.6 µg/mL); MIC80 (Trichosporon asahii [8]): 500 µM (≈ 153 µg/mL); MIC50 (Aspergillus fumigatus [9]): > 500 µM; MIC50 (Aspergillus fumigatus [10]): > 500 µM; MIC50 [11]: 7.81 µM (≈ 2.39 µg/mL); MIC50 [12]: 125 µM (≈ 38.3 µg/mL)
O=C(O)CN1C(=O)/C(=C/c2cc(Br)ccc2O)SC1=S	32 (≈ 12 µg/mL)	62.5 (≈ 23.4 µg/mL)	62.5 (≈ 23.4 µg/mL)	62.5 (≈ 23.4 µg/mL)	62.5 (≈ 23.4 µg/mL)	62.5 (≈ 23.4 µg/mL)	62.5 (≈ 23.4 µg/mL)	62.5 (≈ 23.4 µg/mL)	125 (≈ 46.8 µg/mL)	250 (≈ 93.6 µg/mL)	Soluble	250 (≈ 93.6 µg/mL)	250 (≈ 93.6 µg/mL)	125 (≈ 46.8 µg/mL)	125 (≈ 46.8 µg/mL)	62.5 (≈ 23.4 µg/mL)	62.5 (≈ 23.4 µg/mL)	500 (≈ 187 µg/mL)	500 (≈ 187 µg/mL)	inactive	Activity (Klebsiella pneumoniae [33]): inactive; Activity (Pseudomonas aeruginosa): inactive; Activity (Pichia kudriavzevii): inactive; Activity (Lichtheimia corymbifera): inactive; MIC95 (Enterococcus [34]): 500 µM (≈ 187 µg/mL); MIC95 (Enterococcus [35]): 500 µM (≈ 187 µg/mL)
O=C(O)CN1C(=O)/C(=C/c2cc(Cl)ccc2O)SC1=S	32 (≈ 10.6 µg/mL)	62.5 (≈ 20.6 µg/mL)	62.5 (≈ 20.6 µg/mL)	62.5 (≈ 20.6 µg/mL)	32 (≈ 10.6 µg/mL)	62.5 (≈ 20.6 µg/mL)	62.5 (≈ 20.6 µg/mL)	32 (≈ 10.6 µg/mL)	62.5 (≈ 20.6 µg/mL)	125 (≈ 41.2 µg/mL)	Soluble	250 (≈ 82.4 µg/mL)	250 (≈ 82.4 µg/mL)	125 (≈ 41.2 µg/mL)	125 (≈ 41.2 µg/mL)	62.5 (≈ 20.6 µg/mL)	62.5 (≈ 20.6 µg/mL)	500 (≈ 165 µg/mL)	> 500	inactive	Activity (Klebsiella pneumoniae [33]): inactive; Activity (Pseudomonas aeruginosa): inactive; Activity (Pichia kudriavzevii): inactive; Activity (Lichtheimia corymbifera): inactive; MIC95 (Enterococcus [34]): 125 µM (≈ 41.2 µg/mL); MIC95 (Enterococcus [35]): 500 µM (≈ 165 µg/mL)

Source: ChEMBL document CHEMBL3992547, “Antimicrobial activity of rhodanine-3-acetic acid derivatives” (Bioorg Med Chem, 2017)
